Measured values taken from ChEMBL document CHEMBL2169786, “5-Arylidenethioxothiazolidinones as inhibitors of tyrosyl-DNA phosphodiesterase I” (J Med Chem, 2012).
Active and inactive are the calls of the source. No cut-off for these calls is given here.

Experiments:
[1] = target: T1, Tyrosyl-DNA phosphodiesterase 1 (Homo sapiens, UniProt Q9NUW8); assay: Inhibition of human recombinant Tdp1 assessed as conversion of 14-mer 5'-32P-labeled 3'-phosphotyrosyl DNA substrate N14Y to 14-mer 5'-32P-labeled 3'-phosphate DNA product N14P after 15 mins by PAGE analysis
T1 sequence (Q9NUW8 whole entry): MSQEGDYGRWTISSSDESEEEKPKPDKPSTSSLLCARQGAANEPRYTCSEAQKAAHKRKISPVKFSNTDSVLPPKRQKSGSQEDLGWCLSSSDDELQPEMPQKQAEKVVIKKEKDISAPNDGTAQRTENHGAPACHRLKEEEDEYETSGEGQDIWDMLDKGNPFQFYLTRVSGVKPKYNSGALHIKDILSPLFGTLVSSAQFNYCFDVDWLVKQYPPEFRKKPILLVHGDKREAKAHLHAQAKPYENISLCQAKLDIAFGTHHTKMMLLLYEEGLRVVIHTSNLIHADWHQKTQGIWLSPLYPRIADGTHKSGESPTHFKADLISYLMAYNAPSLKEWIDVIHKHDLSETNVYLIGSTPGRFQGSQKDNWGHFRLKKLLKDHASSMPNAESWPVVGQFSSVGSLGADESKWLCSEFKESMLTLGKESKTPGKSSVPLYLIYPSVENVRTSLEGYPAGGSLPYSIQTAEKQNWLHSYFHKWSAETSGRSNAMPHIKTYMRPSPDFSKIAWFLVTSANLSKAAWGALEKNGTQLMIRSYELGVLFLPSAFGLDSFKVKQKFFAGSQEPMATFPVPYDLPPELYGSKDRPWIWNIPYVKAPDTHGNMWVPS

[2] = target: T1, Tyrosyl-DNA phosphodiesterase 1; assay: Inhibition of human recombinant Tdp1 expressed in Tdp1 knockout chicken DT40 cells using 5'-32P-labeled 5'-GATCTAAAAGACTT-pY-3' as substrate after 15 mins by PAGE analysis
[3] = target: T2, Tyrosyl-DNA phosphodiesterase 2 (Homo sapiens, UniProt O95551); assay: Inhibition of recombinant Tdp2
T2 sequence (O95551 whole entry): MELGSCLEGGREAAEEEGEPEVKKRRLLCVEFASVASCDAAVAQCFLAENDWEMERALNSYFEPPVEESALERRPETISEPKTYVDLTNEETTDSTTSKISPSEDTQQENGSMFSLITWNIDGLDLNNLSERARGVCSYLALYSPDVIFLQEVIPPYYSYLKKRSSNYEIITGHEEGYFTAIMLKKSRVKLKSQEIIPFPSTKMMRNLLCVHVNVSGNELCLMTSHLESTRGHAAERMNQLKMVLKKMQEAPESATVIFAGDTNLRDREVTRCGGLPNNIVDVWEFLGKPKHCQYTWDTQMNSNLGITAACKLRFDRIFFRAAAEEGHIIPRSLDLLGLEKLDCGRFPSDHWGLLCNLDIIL

[4] = test system: N14Y tyrosyl-oligonucleotide (DNA, no organism); assay: Binding affinity to biotin- GATCTAAAAGACTT-Tyr immobilized CM5 sensor chip by surface plasmon resonance analysis
[5] = target: T1, Tyrosyl-DNA phosphodiesterase 1; assay: Ratio of IC50 for human recombinant Tdp1 in presence of bovine serum albumin to IC50 for human recombinant Tdp1 in absence of bovine serum albumin
Homo sapiens = organism: Homo sapiens; assay: Selectivity ratio of IC50 for recombinant Tdp2 to IC50 for human recombinant Tdp1
[6] = target: T1, Tyrosyl-DNA phosphodiesterase 1; assay: Binding affinity to human recombinant Tdp1 in amine coupled to CM5 sensor chip by surface plasmon resonance analysis
How it was run: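 SPR: Tdp1 amine-coupled to CM5 chip (~6000 RU), active site protected during coupling by prebinding 2 μM 3′-phosphate 14-mer oligo to 1 μM Tdp1 in 10 mM sodium acetate pH 4.5, 20 min. Compound series 0.39–50 μM in Tris/KCl/EDTA/DTT/BSA running buffer with 5% DMSO, pH 7.5, injected at 30 μL/min, 25 °C. Buffer-cycle referencing; DMSO calibration.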

[7] = target: T1, Tyrosyl-DNA phosphodiesterase 1; assay: Inhibition of human recombinant Tdp1 assessed as conversion of 14-mer 5'-32P-labeled 3'-phosphotyrosyl DNA substrate N14Y to 14-mer 5'-32P-labeled 3'-phosphate DNA product N14P after 15 mins by PAGE analysis in presence of bovine serum albumin

Row | Compound | IC50 [1] [µM] | further results
1 | O=C1NC(=S)/C(=C/c2ccncc2)S1 | 75 | 
2 | O=C1NC(=S)/C(=C/c2ccccc2C(=O)O)S1 [listing 1 of 2 here] | 8.5 | IC50 [2]: 280 µM
3 | O=C1NC(=S)/C(=C/c2ccc(O)c(O)c2)S1 | 2.6 | IC50 [2]: 41 µM
4 | O=C1/C(=C/c2ccc(O)c(O)c2)NC(=S)N1c1ccccc1 | 74 | 
5 | N#C/C(=C\c1ccc(O)c(O)c1)C(=O)O | > 333 | 
6 | O=C1NC(=S)/C(=C/c2cc(O)ccc2O)S1 | 7.1 | IC50 [2]: 76 µM
7 | O=C1NC(=S)/C(=C/c2ccc(-c3ccccc3)s2)S1 | 46 | 
8 | N#C/C(=C\c1ccc2[nH]ccc2c1)C(N)=S | > 333 | 
9 | O=C1NC(=S)/C(=C/c2ccccc2O)S1 | 34 | 
10 | COc1cc(/C=C2\SC(=O)NC2=S)ccc1O | 11 | 
11 | O=C1NC(=S)/C(=C/c2cccc(O)c2O)S1 | 5.8 | IC50 [2]: 220 µM
12 | O=C1NC(=S)/C(=C/c2cccc(O)c2)S1 | 26 | 
13 | O=C1NC(=O)/C(=C/c2ccc3[nH]ccc3c2)S1 | > 111 | 
14 | N#C/C(=C\c1ccc(F)cc1)C(N)=S | > 333 | 
15 | CC(=O)Nc1ccc(/C=C(\C#N)C(N)=S)cc1 | > 333 | 
16 | N#CC(C#N)=Cc1cc(O)c(O)c(O)c1 [TYRPHOSTIN 25] | > 333 | 
17 | CCOP(=O)(OCC)c1ccc(/C=C2\SC(=O)NC2=S)cc1 | 29 | 
18 | N#C/C(=C\c1ccc(O)c(O)c1)C(N)=O | > 333 | 
19 | O=C1NC(=S)/C(=C/c2ccc(-c3nnn[nH]3)cc2)S1 | 32 | 
20 | O=C1NC(=S)/C(=C/c2csc3ccccc23)S1 | 34 | 
21 | N#C/C(=C\c1ccc(O)c(O)c1)C(=O)NCc1ccccc1 | > 333 | 
22 | O=C1/C(=C/c2ccc(F)cc2)NC(=S)N1c1ccccc1 | > 333 | 
23 | O=C1NC(=S)/C(=C/c2ccc(C(=O)O)cc2)S1 [listing 1 of 2 here] | 7.8 | IC50 [2]: 6.9 µM
24 | COC(=O)c1ccc(/C=C2\SC(=O)NC2=S)cc1 | 6.7 | IC50 [2]: 38 µM
25 | O=C1NC(=S)N(Cc2ccccc2)/C1=C\c1ccc(O)c(O)c1 | 13 | 
26 | N#Cc1ccc(/C=C2\SC(=O)NC2=S)cc1 | 28 | 

Row | Compound | IC50 [1] [µM] | further results
27 | O=C1NC(=S)/C(=C/c2ccc(F)cc2)S1 | 27 | 
28 | O=C1NC(=S)/C(=C/c2ccc(O)cc2)S1 | 39 | 
29 | N#C/C(=C\c1ccc(O)c(O)c1)C(=S)NCc1ccccc1 | 18 | 
30 | O=C(O)c1ccc(/C=C2\NC(=S)N(c3ccccc3)C2=O)cc1 | > 333 | 
31 | O=C1NC(=S)N(Cc2ccccc2)/C1=C\c1ccc(C(=O)O)cc1 | > 333 | 
32 | O=C1NC(=S)/C(=C/c2ccc(C(=O)O)cc2)S1 [listing 2 of 2 here] | 16 | IC50 [2]: 11 µM
33 | N#C/C(=C\c1ccc([N+](=O)[O-])cc1)C(N)=S | > 333 | 
34 | N#C/C(=C\c1ccc2ccccc2c1)C(N)=S | > 333 | 
35 | O=C1NC(=S)/C(=C/c2cccc(C(=O)O)c2)S1 | 15 | 
36 | O=C1NC(=S)/C(=C/c2ccc3[nH]ccc3c2)S1 | 12 | 
37 | O=C1NC(=S)/C(=C/c2ccccc2C(=O)O)S1 [listing 2 of 2 here] | 15 | IC50 [2]: 138 µM
38 | O=C1NC(=S)/C(=C/c2ccc([N+](=O)[O-])cc2)S1 | 19 | 
39 | COC(=O)c1cccc(/C=C2\SC(=O)NC2=S)c1 | 51 | 
40 | O=C1NC(=S)/C(=C/c2ccc(P(=O)(O)O)cc2)S1 | 2.2 | IC50 [2]: 69 µM
41 | O=C1NC(=S)/C(=C/c2ccccc2-c2nnn[nH]2)S1 | 111 | 
42 | COc1cc(/C=C2\SC(=O)NC2=S)cc(OC)c1O | 48 | 
43 | O=C1NC(=S)/C(=C/c2ccc(O)cc2O)S1 | 4.1 | IC50 [2]: 76 µM
44 | N#C/C(=C\c1ccc(Br)cc1)C(N)=S | > 333 | 
45 | O=C1NC(=O)/C(=C/c2ccc(F)cc2)S1 | > 333 | 
46 | O=C1NC(=S)/C(=C/c2ccc(O)c(O)c2O)S1 | 0.87 | IC50 [2]: 35 µM; IC50 [3]: 17 µM; Activity [4]: inactive; Ratio IC50 [5]: 3; Ratio IC50 (Homo sapiens): 20; Activity [6]: Dose-dependent effect; IC50 [7]: 2800 nM
47 | O=C1NC(=S)/C(=C/c2ccccc2S(=O)(=O)O)S1 | 20 | 
48 | O=C1NC(=O)/C(=C/c2ccc(C(=O)O)cc2)S1 | > 111 | 
49 | N#C/C(=C\c1ccc(C(=O)O)cc1)C(N)=S | 12 | 
50 | Cn1cc(/C=C2\SC(=O)NC2=S)c2ccccc21 | 40 | 
51 | O=C1NC(=S)/C(=C/c2cccnc2)S1 | 44 | 
52 | O=C1NC(=S)/C(=C/c2ccc(Br)cc2)S1 | 30 | 
